According to ChEMBL document CHEMBL1148342, “Synthesis, X-ray crystal structures, stabilities, and in vitro cytotoxic activities of new heteroarylacrylonitriles” (J Med Chem, 2004):

Experiments:
[1] = tested on: KYSE-510; assay: Cytotoxic activity against human KYSE-510 cell line at 20 uM expressed as percent growth value; format: functional
Outline: (§1)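 Cells in RPMI-1640 with 10% FCS were seeded (1000 cells/well; KYSE-510 500, LCLC-103H 250), then exposed 24 h later for 96 h. Read-out was crystal violet staining of glutaraldehyde-fixed cells at OD 570 nm. Growth (%) = (OD treated − OD at drug addition)/(OD control − OD at drug addition) × 100.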

[2] = tested on: RT-112; assay: Growth inhibition against human RT-112 cell lines; format: functional, cell-based
Outline: (§2)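 Cells were grown in RPMI-1640 with 2 g/L NaHCO3 and 10% FCS at 37 °C in 5% CO2, seeded at 1000 cells/well, and dosed 24 h later at five geometric dilutions for 96 h of continuous exposure. Cells were then glutaraldehyde-fixed and stained with crystal violet, with OD read at 570 nm. IC50 was taken from the dose–response data.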

[3] = tested on: 5637; assay: Growth inhibition against human 5637 cell lines; format: functional, cell-based; outline: as §2
[4] = tested on: DAN-G; assay: Growth inhibition against human DAN-G cell lines; format: functional, cell-based; outline: as §2
[5] = tested on: SISO; assay: Growth inhibition against human SISO cell lines; format: functional, cell-based; outline: as §2
[6] = tested on: LCLC-103H cell line; assay: Growth inhibition against human LCLC-103H cell lines; format: functional, cell-based
Outline: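 LCLC-103H cells were grown in RPMI-1640 with 2 g/L NaHCO3 and 10% FCS (5% CO2, 37 °C) and plated at 250 cells/well. After 24 h, five geometric dilutions were applied continuously for 96 h. Fixation was with glutaraldehyde, followed by crystal violet staining and OD at 570 nm. IC50 came from the dose–response curves.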

[7] = tested on: KYSE-510 (human); assay: Growth inhibition against human KYSE-510 cell lines
[8] = tested on: YAPC; assay: Compound was tested for growth inhibition against human YAPC cell lines; format: functional, cell-based; outline: as §2
[9] = tested on: LCLC-103H cell line; assay: Cytotoxic activity against human LCLC-103H cell line at 20 uM expressed as percent growth value; format: functional; outline: as §1
[10] = tested on: TERT-RPE1; assay: Compound was tested for growth inhibition against human h-TERTRPE1 cell lines; format: functional, cell-based
Outline: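 The noncancerous hTERT-immortalized epithelial line h-TERT-RPE1 was grown in DMEM/F-12 with 2 g/L NaHCO3 and 10% FCS (37 °C, 5% CO2) and seeded at 1000 cells/well. Substance was added 24 h later at five geometric dilutions for 96 h continuously. The read-out was crystal violet staining after glutaraldehyde fixation, OD 570 nm, with IC50 from dose–response.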

[11] = tested on: MCF7; assay: Growth inhibition against human MCF-7 cell lines; format: functional, cell-based
Outline: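 MCF-7 was cultured in RPMI-1640 with 2 g/L NaHCO3, 10% FCS, 1 mM pyruvate, MEM salts and amino acids. Plating was 1000 cells/well, then after 24 h, 96 h of continuous exposure at five geometric dilutions. Crystal violet staining of glutaraldehyde-fixed cells was read at 570 nm, and IC50 was derived from the dose–response data.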

[12] = tested on: SISO; assay: Cytotoxic activity against human SISO cell line at 20 uM; format: functional; outline: as §1
[13] = tested on: KYSE-520 cell line; assay: Growth inhibition against human KYSE-520 cell lines; format: functional, cell-based; outline: as §2
[14] = tested on: RT-4; assay: Growth inhibition against human RT-4 cell lines; format: functional, cell-based; outline: as §2
[15] = tested on: KYSE-70 cell line; assay: Growth inhibition against human KYSE-70 cell lines; format: functional, cell-based; outline: as §2
[16] = tested on: 5637; assay: Cytotoxic activity against human 5637 cell line at 20 uM expressed as percent growth value; format: functional; outline: as §1
[17] = tested on: KYSE-70 cell line; assay: Cytotoxic activity against human KYSE-70 cell line at 20 uM expressed as percent growth value; format: functional; outline: as §1

Compound	Activity [1]	IC50 ([2]; Homo sapiens, RT-112)	IC50 ([3]; Homo sapiens)	IC50 ([4]; Homo sapiens, DAN-G)	IC50 ([5]; Homo sapiens, SISO)	IC50 ([6]; Homo sapiens, LCLC-103H)	IC50 ([7]; Homo sapiens, KYSE-510)	IC50 ([8]; Homo sapiens, YAPC)	Activity [9]	IC50 ([10]; Homo sapiens, RPE-1)	IC50 ([11]; Homo sapiens, MCF7)	Activity [12]	IC50 ([13]; Homo sapiens, KYSE-520)	IC50 ([14]; Homo sapiens, RT-4)	IC50 ([15]; Homo sapiens, KYSE-70)	Activity [16]	Activity [17]	further results
N#C/C(=C\c1ccc([N+](=O)[O-])o1)c1n[nH]c(-c2ccccc2)n1	-20.9	1510 nM	1220 nM	1520 nM	1200 nM	700 nM	1350 nM	1400 nM	-8.4	1160 nM	1620 nM	-7.9	1620 nM	1850 nM	1170 nM			
N#C/C(=C\c1cccc([N+](=O)[O-])c1)c1nc2ccccc2[nH]1			15200 nM	15800 nM	30900 nM	1130 nM					16400 nM	54.2		7680 nM	22500 nM	14.4	55.4	
N#C/C(=C\c1cccs1)c1nc2ccccc2[nH]1			17800 nM	15000 nM	25900 nM	2500 nM					11200 nM	82.4		14600 nM	8780 nM	49.3	30.8	
N#C/C(=C\c1cccc([N+](=O)[O-])c1)c1n[nH]c(-c2ccccc2)n1	108								56.4			85.5						
N#C/C(=C\c1ccc([N+](=O)[O-])o1)c1n[nH]c(Cc2ccccc2)n1	-20.7	750 nM	400 nM	490 nM	370 nM	290 nM	620 nM	450 nM	-7.3	420 nM	610 nM	-8.1	750 nM	1370 nM	400 nM			
CN(C)c1ccc(/C=C(\C#N)c2nc3ccccc3[nH]2)cc1												95				61.1	124.4	
N#C/C(=C\c1ccc(OC(F)(F)F)cc1)c1nc2ccccc2[nH]1												71.7				66	96.7	
COc1ccc(/C=C(\C#N)c2nc3ccccc3[nH]2)cc1												72.1				64.9	75.8	
Cc1n[nH]c(/C(C#N)=C/c2ccc([N+](=O)[O-])o2)n1	-21.3	1000 nM	540 nM	1000 nM	270 nM	350 nM	900 nM	850 nM	-8.4	690 nM	1470 nM	-8.7	860 nM	1480 nM	660 nM			
CN(C)c1ccc(/C=C(\C#N)c2n[nH]c(Cc3ccccc3)n2)cc1	-1.01	3690 nM	1380 nM	4110 nM	3240 nM	1650 nM	3360 nM	3480 nM	-1.8		1490 nM	1.2	6260 nM	2500 nM	2530 nM			
Cc1n[nH]c(/C(C#N)=C/c2cccc([N+](=O)[O-])c2)n1	94.1								68.8			98.1						
N#C/C(=C\c1ccc([N+](=O)[O-])o1)c1nc2ccccc2[nH]1	-21.2	690 nM	480 nM	690 nM	330 nM	410 nM	750 nM	570 nM	-8	600 nM	650 nM	-8.2	620 nM	990 nM	450 nM			
Cc1ccc(/C=C(\C#N)c2nc3ccccc3[nH]2)s1			20000 nM	> 20000 nM	> 20000 nM	2110 nM			5.9			64.5		> 20000 nM		47.8		
N#C/C(=C\c1ccc(C(F)(F)F)cc1)c1nc2ccccc2[nH]1			12200 nM	17600 nM	14000 nM	1600 nM					9110 nM	61.8		16300 nM	15600 nM	34.4	69.7	
N#C/C(=C\c1ccco1)c1nc2ccccc2[nH]1												106.1				86.1	56.6	
N#C/C(=C\c1ccc([N+](=O)[O-])s1)c1n[nH]c(-c2ccccc2)n1	-21.7	830 nM	480 nM	420 nM	890 nM	540 nM	630 nM	320 nM	-6.5	420 nM	680 nM	-9.9	570 nM	1030 nM	350 nM			
N#C/C(=C\c1ccc(C#N)cc1)c1nc2ccccc2[nH]1												99.2				75.6	99.3	
N#C/C(=C\c1ccc([N+](=O)[O-])cc1)c1nc2ccccc2[nH]1												99.2				73.9	88	
N#C/C(=C\c1ccc([N+](=O)[O-])s1)c1n[nH]c(Cc2ccccc2)n1	-21.3	650 nM	320 nM	500 nM	780 nM	310 nM	530 nM	360 nM	-8.4	510 nM	420 nM	-8.7	290 nM	590 nM	420 nM			
N#C/C(=C\c1ccc(Cl)s1)c1nc2ccccc2[nH]1			22400 nM	> 20000 nM	> 20000 nM	1970 nM			13.4			102.2		> 20000 nM		44.6		
N#C/C(=C\c1csc([N+](=O)[O-])c1)c1nc2ccccc2[nH]1			> 20000 nM	> 20000 nM	> 20000 nM	1420 nM			8.6	> 5000 nM		82.3		> 20000 nM		80		
Cc1n[nH]c(/C(C#N)=C/c2ccc([N+](=O)[O-])s2)n1	-21.3	670 nM	220 nM	570 nM	510 nM	330 nM	560 nM	410 nM	-8.4	690 nM	380 nM	-8.8	600 nM	900 nM	440 nM			
N#C/C(=C\c1ccc([N+](=O)[O-])s1)c1nc2ccccc2[nH]1	20.5	360 nM	150 nM	320 nM	310 nM	170 nM	330 nM	160 nM	-6.5	390 nM	160 nM	18	110 nM	270 nM	160 nM			
COc1cc([C@@H]2c3cc4c(cc3[C@@H](O[C@@H]3O[C@@H]5CO[C@@H](C)O[C@H]5[C@H](O)[C@H]3O)[C@H]3COC(=O)[C@H]23)OCO4)cc(OC)c1O [ETOPOSIDE]		220 nM	530 nM	380 nM	150 nM		700 nM	1320 nM		90 nM	540 nM		410 nM	1330 nM	790 nM			
CISPLATIN																		IC50 ([2]; rt-112): 2140 nM; IC50 [3]: 310 nM; IC50 ([4]; dan-g): 1390 nM; IC50 ([5]; siso): 200 nM; IC50 ([6]; lclc-103h): 1630 nM; IC50 ([7]; kyse-510): 880 nM; IC50 ([8]; yapc): 6030 nM; IC50 ([10]; tert-rpe1): 3040 nM; IC50 ([11]; mcf7): 740 nM; IC50 ([13]; kyse-520): 5070 nM; IC50 ([14]; rt-4): 3700 nM; IC50 ([15]; kyse-70): 1490 nM
